High-throughput results: PubChem BioAssay, several laboratories
This is a sample that favours compounds with a hit; in the whole collection about 2.1% have one here.
RanGTP-Impb inh: inhibitors of RanGTP-importin-beta interaction, primary screen, biochemical, FRET, CFP-Ran, YFP-importin-beta, homogeneous | inhibition, % (test concentration not listed) | 300,000 tested, 1.1% active | cell-free CFP-Ran/YFP-importin-beta FRET ratio | AID 2216;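 active means more than half of the replicate wells show a fall in the fluorescence ratio signal beyond about 16%, limit read from the data, passing the limit was not always enough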;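 further: 0% = DMSO wells and 100% = Ran loaded with GDP instead of GTP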
m-calpain inh: calpain II (pig) inhibition | purified calpain II, fluorogenic peptide substrate, 30 min | 220,000 tested, 0.37% active | inhibition, % at 16 µM | AID 1236;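 active means inhibition above about 50%, limit read from the data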
Runt-SMMHC FRET: blocks binding of human RUNX1 Runt domain to CBFb-SMMHC; Cerulean-Runt/Venus-CBFb-SMMHC FRET ratio 530/480, 1 h; inhibition, % at 20 µM; 220,000 tested, 0.74% active; AID 1434;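 active means mean inhibition across duplicate retests at 20 µM reaching about 50%, limit read from the data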;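 further: 0% = DMSO wells and 100% = wells with excess untagged CBFb-SMMHC; inhibitors lower the FRET ratio by blocking Runt binding to CBFb-SMMHC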
Target sequence (Q01196 whole entry, looked up, the tested form may be a part): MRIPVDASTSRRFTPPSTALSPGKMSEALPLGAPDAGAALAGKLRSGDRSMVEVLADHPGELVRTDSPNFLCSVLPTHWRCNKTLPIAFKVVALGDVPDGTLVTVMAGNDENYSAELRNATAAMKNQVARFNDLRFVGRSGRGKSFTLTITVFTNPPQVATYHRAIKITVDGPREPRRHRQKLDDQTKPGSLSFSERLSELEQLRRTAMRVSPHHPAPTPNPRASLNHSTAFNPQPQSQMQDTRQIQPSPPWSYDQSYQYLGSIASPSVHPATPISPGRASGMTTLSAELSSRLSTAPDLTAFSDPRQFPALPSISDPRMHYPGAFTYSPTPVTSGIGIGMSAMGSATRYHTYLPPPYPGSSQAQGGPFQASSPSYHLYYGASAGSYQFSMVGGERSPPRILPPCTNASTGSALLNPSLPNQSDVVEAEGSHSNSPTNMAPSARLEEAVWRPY
Target sequence (Q13951 whole entry, looked up, the tested form may be a part): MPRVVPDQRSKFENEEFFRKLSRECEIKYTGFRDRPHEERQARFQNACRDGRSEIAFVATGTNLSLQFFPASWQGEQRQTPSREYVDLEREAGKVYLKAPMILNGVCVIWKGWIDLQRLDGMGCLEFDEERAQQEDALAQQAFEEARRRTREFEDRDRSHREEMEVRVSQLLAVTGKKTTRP
Runt-CBFb FRET: Runt domain-CBFb interaction inhibition | Q01196+Q13951 | Cerulean-Runt/Venus-CBFb FRET ratio 530/480, 1 h | inhibition, % at 20 µM | 220,000 tested, 0.46% active;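 active means inhibition over about 50% at 20 µM in the single-dose screen, limit read from the data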;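 further: 0% = DMSO wells and 100% = excess unlabeled CBFb competitor control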
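Schedule: protein complex preformed 1 h, compound exposure 1 h, room temperature, dark; test system: Cerulean-labeled Runt domain protein; amount: 100 nM per protein; buffer or medium: Tris 50 mM pH 7.5, KCl, K2SO4, 0.01% BSA; read-out: loss of energy transfer signal; detection: FRET fluorescence; controls: 5 µM unlabeled CBFb as full-inhibition high control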
FAS TE block: inhibitors of human fatty acid synthase thioesterase domain; recombinant FAS-TE, OMFH fluorogenic substrate, fluorescence endpoint; 360,000 tested, 0.67% active; inhibition, % at 15 µM; P49327;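 active means compounds whose normalised, plate-corrected inhibition of enzyme fluorescence in the single-dose primary screen is 50% or more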;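 further: 0% = DMSO with enzyme and 100% = substrate without enzyme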
FAS-TE conf: FAS thioesterase (human) inhibition, confirmation | shares compounds with FAS TE block | recombinant FAS-TE, OMFH fluorogenic substrate, fluorescence | inhibition, % at 15 µM | 2,300 tested, 45% active | AID 624325;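 active means compounds inhibiting the enzyme by at least 50% at 15 µM in any one of the replicates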;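 further: 0% = enzyme with DMSO only and 100% = wells lacking enzyme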
Active calls of the source: *; u = inconclusive; x = not tested or not shown.

SMILES | RanGTP-Impb inh | m-calpain inh | Runt-SMMHC FRET | Runt-CBFb FRET | FAS TE block | FAS-TE conf
CCOC(=O)c1c(NC(C)=O)sc2c1CCC(C=NCCCN(CC)CC)=C2Sc1ccccc1 | 5 | x | x | x | 56* | 38
N#Cc1cnn(-c2ccccc2)c1NC(=O)c1ccccc1F | x | x | x | x | -5 | x
O=C(OCc1cn([C@H]2CN(Cc3cccs3)[C@@H](c3ccc(Cl)cc3)C[C@@H]2O)nn1)c1ccccc1 | x | x | x | x | 4 | x
O=S(=O)(Nc1cccc(-c2ccc(N3CCCCCC3)nn2)c1)c1ccc(C(F)(F)F)cc1 | 2 | x | x | x | 39 | x
COc1ccc(C(=O)Nc2ccnn2C2CCN(C(C)CSC)CC2)cc1 (stereo unspecified) | 8 | x | x | x | -8 | x
Cc1cc(C)c(-c2csc(NC(=O)c3cc([N+](=O)[O-])ccc3N3CCOCC3)n2)c(C)c1 | 1 | 15 | 2 | -3 | 65* | 33
CN(C)CCCNC(=O)c1cc(C(=O)c2ccc(F)cc2)c[nH]1 | 5 | -3 | -3 | -1 | -5 | x
CC(C)(C)OC(=O)NCCCC[C@H](NC(=O)c1nc[nH]c1C(=O)NCC(=O)OCc1ccccc1)C(=O)OC(C)(C)C | -2 | x | x | x | 90* | 96*
COc1ccc(-c2csc(NC(=O)COc3ccc(N(C)S(=O)(=O)c4ccc(C)cc4)cc3)n2)cc1 | 1 | -25 | -2 | 2 | 53* | 15
CCOc1cc(C(=O)NC2CC(C)(C)NC(C)(C)C2)cc(OCC)c1OCC | 6 | x | x | x | -1 | x
CC(C)(C)c1ccc(C(=O)N2CCC2(C)C(=O)NS(=O)(=O)c2ccc(C#N)cc2)cc1 (stereo unspecified) | x | x | x | x | 53* | 65*
Cc1cccc(Oc2cc(NC(=O)Cn3cnc([N+](=O)[O-])n3)cc([N+](=O)[O-])c2)c1 | x | 25 | 2 | -2 | 59* | 44
CC(C)(C)N(Cc1ccccc1)C(=O)COC(=O)c1ccccc1SCC(=O)N1CCCC1 | -5 | x | x | x | 7 | x
CCOc1ccc(N(CC(=O)N/N=C/c2ccccn2)S(=O)(=O)c2ccc(Cl)cc2)cc1 | x | x | x | x | 61* | 66*
CCn1nc(C(=O)NCCc2ccc3c(c2)OCCO3)c2ccccc2c1=O | x | x | x | x | -4 | x
COc1ccc(CNC(=O)COC(=O)Cc2ccc(Br)cc2)cc1 | x | x | x | x | -7 | x
COc1cc(C2c3c(c(C)c(C)oc3=O)Oc3c(C)c(C)oc(=O)c32)ccc1OS(=O)(=O)c1ccc(C)cc1 | x | x | x | x | 84* | 22
c1ccc2c(c1)OCC(c1csc3ncnc(N4CCCC4)c13)O2 (stereo unspecified) | 0 | 23 | 1 | 1 | 12 | x
CC(C)CC(NC(=O)C1CCC(C)CC1)C(=O)NCCN1CCOCC1 (stereo unspecified) | -3 | x | x | x | -2 | x
Cc1ccc(CN(C(=O)c2csnn2)C(C(=O)NC2CCCC2)c2ccco2)cc1 (stereo unspecified) | 0 | x | x | x | 5 | x
O=C(Nc1ccc(Cl)cc1)N1CCCN(c2ccc(C(F)(F)F)cc2[N+](=O)[O-])CC1 | -2 | 2 | -3 | 0 | 54* | 21
CC1CCN(c2nc(Cl)nc(Nc3ccc([N+](=O)[O-])cc3)n2)CC1 | 1 | -44 | 0 | 0 | 54* | 21
CCCC(C(=O)Nc1ccncc1)c1ccccc1 (stereo unspecified) | 1 | x | x | x | -1 | x
CC(C)Sc1nc2sc(-c3ccccc3)cc2c(=O)n1N | x | -38 | -1 | 1 | -13 | x
COc1ccc(C(=O)OCC(=O)NCCCc2ccccc2)cc1[N+](=O)[O-] | 1 | 8 | -2 | 2 | 79* | 79*
SMILES | RanGTP-Impb inh | m-calpain inh | Runt-SMMHC FRET | Runt-CBFb FRET | FAS TE block | FAS-TE conf
COc1cc(/C=C/C(=O)Nc2ccc(N3CCCCC3)c(S(=O)(=O)Nc3ccccc3Cl)c2)cc(OC)c1OC | 0 | -49 | -3 | -4 | 58* | 12
COc1ccccc1N1CCN(c2ccc3c(c2)S(=O)(=O)c2cccc(C(=O)NCc4cccc(F)c4)c2C3=O)CC1 | x | x | x | x | 64* | 27
CCCCC(=O)NNC(=S)NC(=O)c1cccc([N+](=O)[O-])c1 | -1 | -8 | 10 | 30 | 1 | x
Cc1ccc(C(=O)N/C(=C/c2ccc(-c3ccc([N+](=O)[O-])cc3)o2)C(=O)NCCCN(C)C)cc1 | -26 | x | x | x | 57* | 56*
O=C(NCc1cn(-c2ccccc2)nc1-c1ccccc1)c1cccc([N+](=O)[O-])c1 | -2 | 14 | 2 | 2 | 51* | 31
O=C(Cn1nc(-c2ccco2)ccc1=O)Nc1cc(C(F)(F)F)ccc1Cl | 2 | x | x | x | 52* | 73*
CCc1ccc(NC(=O)c2noc(C(C)C)c2[N+](=O)[O-])cc1 | -2 | 46 | 2 | -2 | 16 | x
COc1ccc(CN2CC(=O)N3[C@H]4c5ccccc5OC[C@@H]4[C@H](c4ccccc4)[C@]3(C)C2=O)cc1 | x | x | x | x | 47 | x
O=C(O)c1ccc(OCCN2CCCC2=O)cc1 | 4 | x | x | x | -4 | x
CCCCC1OC2(C)OC(=N)C1(C#N)C(C#N)(C#N)C2c1ccccc1 (stereo unspecified) | x | -99 | 53 | 21 | 3 | x
CS(=O)(=O)c1cc([N+](=O)[O-])c(Sc2nc3ccccc3[nH]2)c([N+](=O)[O-])c1 | 2 | -36 | 11 | 26 | 51* | 32
CCOC(=O)CN(C(=O)COc1nc(-c2ccccc2)cc(C)c1C#N)c1cccc(OC)c1 | 4 | 13 | -4 | 0 | 52* | 3
CC(C)c1ccccc1NC(=O)COC(=O)c1cc([N+](=O)[O-])ccc1N1CCOCC1 | u | x | x | x | 74* | 65*
N#CC1=C(N)Oc2ccc3ccc(O)cc3c2C1c1cccnc1 (stereo unspecified) | 4 | -18 | -4 | -1 | 1 | x
C/C(CC(C)(C)c1ccccc1)=N\NS(=O)(=O)c1ccccc1 | 2 | 0 | 2 | 0 | 1 | x
Cc1ccccc1C1=C/C(=C(\SS/C(C(=O)c2ccc(OCC(=O)O)c(Cl)c2Cl)=C2\C=C(c3ccccc3C)SS2)C(=O)c2ccc(OCC(=O)O)c(Cl)c2Cl)SS1 | x | x | x | x | 83* | 88*
CCCCCN(C(=O)CCC(=O)OC(C)C(=O)NC1CCCCC1)c1c(N)n(CCCC)c(=O)[nH]c1=O (stereo unspecified) | 1 | x | x | x | -7 | x
O=C(CSc1nc2ccccc2c(=O)n1-c1ccc(Cl)cc1)N/N=C/C=C/c1ccccc1[N+](=O)[O-] | 1 | -59 | -2 | -6 | 80* | 17
CCOc1ccc(NC(=O)CN(c2ccc([N+](=O)[O-])cc2)S(=O)(=O)c2ccccc2)cc1 | 4 | 25 | -2 | 4 | 55* | 37*
COc1ccc(C)cc1NC(=O)CN1C(=O)COc2ccc(C)cc21 | u | x | x | x | 1 | x
O=C(COc1ncnc2c(Cl)cc(Cl)cc12)Nc1cc([N+](=O)[O-])ccc1Cl | 2 | -5 | 1 | 1 | 52* | 43
NS(=O)(=O)c1ccc(CNC(=S)Nc2ccc(F)c(Cl)c2)cc1 | -3 | 1 | 1 | 2 | 1 | x
